# Measured values pooled from the literature.
# Compare with care: the assays were run in different laboratories.
# KCNA1: Potassium voltage-gated channel subfamily A member 1 (KCNA1, Homo sapiens, UniProt Q09470)
SMILES,target,assay,system,setting,endpoint,value
Cn1c(=O)c2[nH]cnc2n(C)c1=O,KCNA1,"ion current, inhibitor, patch clamp",,3 µM,inhibition,1.92%
COc1cc(-c2cncc3c2CN(C)Cc2cc(N4CCNCC4)ccc2-3)cc(OC)c1OC,"Serine/threonine-protein kinase N2 (PKN2, Homo sapiens, UniProt Q16513)","enzyme activity, inhibitor",,1 µM,remaining activity,112%
O=C1NC(=O)C(c2ccccc2)(c2ccccc2)N1,KCNA1,"ion current, inhibitor, patch clamp",,30 µM,inhibition,20.6%
O=C(O)CNc1cccc(CN(Cc2ccc(-n3cccn3)cc2)S(=O)(=O)c2cccnc2)n1,"Prostaglandin E2 receptor EP2 subtype (PTGER2, Homo sapiens, UniProt P43116)","ligand displacement, radioligand",,10 µM,inhibition,95%
Cc1cc(NC(=O)c2cccc(NC(=O)/C=C/CN(C)C)c2)ccc1Nc1nccc(-c2cccnc2)n1,"Insulin receptor (INSR, Homo sapiens, UniProt P06213)","binding, competition with immobilised ligand",,1 µM,remaining binding,81%
CC(C)NCC(O)COc1cccc2ccccc12 (stereo not drawn),KCNA1,"ion current, inhibitor, patch clamp",,10 µM,inhibition,20.2%
C=CC(=O)N1CCC(COCC(=O)N2CCN(c3nc(-c4cnc(N)nc4C(F)F)nc(N4CCOC[C@@H]4C)n3)CC2)CC1,"Serine/threonine-protein kinase SBK1 (SBK1, Homo sapiens, UniProt Q52WX2)","binding, competition with immobilised ligand",,1 µM,remaining binding,100%
Cc1cc([C@@H](C)Nc2ccccc2C(=O)O)c2nc(N3CCC(F)(F)CC3)c(C#N)c(=O)n2c1,"RAF proto-oncogene serine/threonine-protein kinase (RAF1, Homo sapiens, UniProt P04049)","binding, competition with immobilised ligand",,10 µM,remaining binding,90%
COc1ccc(S(=O)(=O)N(CC(=O)NO)CC(C)C)cc1,"Collagenase 3 (MMP13, Homo sapiens, UniProt P45452)","enzyme activity, inhibitor",,0.5 µM,inhibition,51.2%
CC[C@H](C)[C@H](NC(=O)[C@H](CCC(N)=O)NC(=O)[C@H](CCCNC(=N)N)NC(=O)[C@H](CO)NC(=O)[C@H](Cc1c[nH]cn1)NC(=O)[C@@H]1CCCN1C(=O)[C@H](C)NC(=O)[C@H](CO)NC(=O)[C@H](CC(C)C)NC(=O)CNC(=O)[C@@H]1CCCN1C(=O)[C@H](CCC(N)=O)NC(=O)[C@H](CCC(N)=O)NC(=O)[C@H](CCCNC(=N)N)NC(=O)[C@H](CO)NC(=O)CNC(=O)[C@H](CO)NC(=O)[C@H](CO)NC(=O)[C@H](CCC(=O)O)NC(=O)[C@@H]1CCCN1C(=O)[C@@H]1CCCN1C(=O)[C@@H]1CCCN1C(=O)[C@H](CO)NC(=O)[C@H](CC(C)C)NC(=O)[C@H](CO)NC(=O)[C@@H](NC(=O)CN)[C@@H](C)O)C(=O)N1CCC[C@H]1C(=O)N[C@@H](C)C(=O)N1CCC[C@H]1C(=O)N[C@@H](CCC(N)=O)C(=O)NCC(=O)N[C@@H](C)C(=O)N[C@H](C(=O)N[C@@H](CC(C)C)C(=O)N[C@H](C(=O)N[C@@H](CCC(N)=O)C(=O)N[C@@H](CCCNC(=N)N)C(=O)N[C@@H](CCC(=O)O)C(=O)N[C@@H](CCCCN)C(=O)N[C@@H](CC(=O)O)C(=O)N[C@@H](CC(C)C)C(=O)N1CCC[C@H]1C(=O)N[C@@H](CC(N)=O)C(=O)N[C@@H](Cc1ccc(O)cc1)C(=O)N[C@@H](CC(N)=O)C(=O)N[C@@H](Cc1c[nH]c2ccccc12)C(=O)N[C@@H](CC(N)=O)C(=O)N[C@@H](CO)C(=O)N[C@@H](Cc1ccccc1)C(=O)NCC(=O)N[C@@H](CC(C)C)C(=O)N[C@@H](CCCNC(=N)N)C(=O)N[C@@H](Cc1ccccc1)C(N)=O)C(C)C)C(C)C,"KiSS-1 receptor (KISS1R, Homo sapiens, UniProt Q969F8, N119A)","inositol phosphate, agonist",HEK293,,Emax,93.6%
CCCN1C[C@H](CSC)C[C@@H]2c3cccc4[nH]cc(c34)C[C@H]21,KCNA1,"ion current, inhibitor, patch clamp",,30 µM,inhibition,34.8%
CNc1ncc2c(/C=C/C(=O)N3CCC(OC)CC3)nn(Cc3cccc(C(F)(F)F)c3)c2n1,"Cyclin-dependent kinase 3, with cyclin E1 (CDK3, Homo sapiens, UniProt Q00526)","enzyme activity, inhibitor, radiometric",,1 µM,remaining activity,93%
